Like-named read-outs stand apart in the source and are kept apart here.
Format: in vivo, human
Conditions: for AUC / concentration at 24 h / Cmax: human, plasma, oral; for Cmax: Entire Cmax
Procedure, shortened: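 Ensitrelvir was dosed once daily, 375 mg on day 1 then 125 mg on days 2–5, or 750/250 mg. A population PK model was fitted to 8034 plasma concentrations from 2060 healthy and SARS-CoV-2-infected participants: two-compartment, first-order absorption, with covariates tested on CL/F. Empirical Bayesian estimates from the final model were used to calculate individual exposures for SCORPIO-SR phase III participants.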

[1] = 125 mg group: 375 mg on day 1 and 125 mg on days 2–5, day 1
[2] = 125 mg group: 375 mg on day 1 and 125 mg on days 2–5, day 5
[3] = 250 mg group: 750 mg on day 1 and 250 mg on days 2–5
[4] = 250 mg group: 750 mg on day 1 and 250 mg on days 2–5, Bayesian-estimated
[5] = 250 mg group: 750 mg on day 1 and 250 mg on days 2–5, day 1
[6] = 250 mg group: 750 mg on day 1 and 250 mg on days 2–5, day 5

Cn1cnc(Cn2c(=O)[nH]/c(=N\c3cc4cn(C)nc4cc3Cl)n(Cc3cc(F)c(F)cc3F)c2=O)n1 [ensitrelvir]
Cmax_d1, Median [1]: 22900 ng/mL | Cmax_d1, Minimum [1]: 10300 ng/mL | AUC_d5, Maximum [2]: 1156 µg·h/mL | AUC_d5, Minimum [2]: 224.5 µg·h/mL | Cmax_d5, Maximum [2]: 46800 ng/mL | Cmax_d5, Mean [2]: 26600 ng/mL | Cmax_d5, Median [2]: 26200 ng/mL | Cmax_d5, Minimum [2]: 14300 ng/mL | Entire AUC, Maximum [3]: 9652 µg·h/mL | Entire AUC, Minimum [3]: 3090 µg·h/mL | Entire Cmax, Maximum [3]: 104000 ng/mL | Entire Cmax, Minimum [3]: 31900 ng/mL | CL/F, Maximum [4]: 0.353 L/h | CL/F, Mean [4]: 0.201 L/h | CL/F, Median [4]: 0.198 L/h | CL/F, Minimum [4]: 0.0963 L/h | Vc/F, Maximum [4]: 28.1 L | Vc/F, Mean [4]: 14.5 L | Vc/F, Median [4]: 14.1 L | Vc/F, Minimum [4]: 7.31 L | AUC_d1, Maximum [5]: 1617 µg·h/mL | AUC_d1, Minimum [5]: 375.0 µg·h/mL | Cmax_d1, Maximum [5]: 86900 ng/mL | Cmax_d1, Mean [5]: 48900 ng/mL | Cmax_d1, Median [5]: 47700 ng/mL | Cmax_d1, Minimum [5]: 24900 ng/mL | AUC_d5, Maximum [6]: 2502 µg·h/mL | AUC_d5, Minimum [6]: 615.4 µg·h/mL | Cmax_d5, Maximum [6]: 104000 ng/mL | Cmax_d5, Mean [6]: 56400 ng/mL | Cmax_d5, Median [6]: 55100 ng/mL | Cmax_d5, Minimum [6]: 31900 ng/mL | AUC (AUC_d1, Mean, 125 mg group: 375 mg on day 1 and 125 mg on days 2–5, day 1): 438 µg·h/mL | AUC (AUC_d1, Mean, 250 mg group: 750 mg on day 1 and 250 mg on days 2–5, day 1): 910 µg·h/mL | AUC (AUC_d1, Median, 125 mg group: 375 mg on day 1 and 125 mg on days 2–5, day 1): 432 µg·h/mL | AUC (AUC_d1, Median, 250 mg group: 750 mg on day 1 and 250 mg on days 2–5, day 1): 887 µg·h/mL | AUC (AUC_d5, Mean, 125 mg group: 375 mg on day 1 and 125 mg on days 2–5, day 5): 578 µg·h/mL | AUC (AUC_d5, Mean, 250 mg group: 750 mg on day 1 and 250 mg on days 2–5, day 5): 1230 µg·h/mL | AUC (AUC_d5, Median, 125 mg group: 375 mg on day 1 and 125 mg on days 2–5, day 5): 568 µg·h/mL | AUC (AUC_d5, Median, 250 mg group: 750 mg on day 1 and 250 mg on days 2–5, day 5): 1200 µg·h/mL | concentration at 24 h (C24_d1, Maximum, 125 mg group: 375 mg on day 1 and 125 mg on days 2–5, 24 h postdose on day 1): 27600 ng/mL | concentration at 24 h (C24_d1, Maximum, 250 mg group: 750 mg on day 1 and 250 mg on days 2–5, 24 h postdose on day 1): 61000 ng/mL | concentration at 24 h (C24_d1, Mean, 125 mg group: 375 mg on day 1 and 125 mg on days 2–5, 24 h postdose on day 1): 16600 ng/mL | concentration at 24 h (C24_d1, Mean, 250 mg group: 750 mg on day 1 and 250 mg on days 2–5, 24 h postdose on day 1): 34800 ng/mL | concentration at 24 h (C24_d1, Median, 125 mg group: 375 mg on day 1 and 125 mg on days 2–5, 24 h postdose on day 1): 16500 ng/mL | concentration at 24 h (C24_d1, Median, 250 mg group: 750 mg on day 1 and 250 mg on days 2–5, 24 h postdose on day 1): 34200 ng/mL | concentration at 24 h (C24_d1, Minimum, 125 mg group: 375 mg on day 1 and 125 mg on days 2–5, 24 h postdose on day 1): 8430 ng/mL | concentration at 24 h (C24_d1, Minimum, 250 mg group: 750 mg on day 1 and 250 mg on days 2–5, 24 h postdose on day 1): 19400 ng/mL | concentration at 24 h (C24_d5, Maximum, 125 mg group: 375 mg on day 1 and 125 mg on days 2–5, 24 h postdose on day 5): 35200 ng/mL | concentration at 24 h (C24_d5, Maximum, 250 mg group: 750 mg on day 1 and 250 mg on days 2–5, 24 h postdose on day 5): 80900 ng/mL | concentration at 24 h (C24_d5, Mean, 125 mg group: 375 mg on day 1 and 125 mg on days 2–5, 24 h postdose on day 5): 19500 ng/mL | concentration at 24 h (C24_d5, Mean, 250 mg group: 750 mg on day 1 and 250 mg on days 2–5, 24 h postdose on day 5): 41800 ng/mL | concentration at 24 h (C24_d5, Median, 125 mg group: 375 mg on day 1 and 125 mg on days 2–5, 24 h postdose on day 5): 19200 ng/mL | concentration at 24 h (C24_d5, Median, 250 mg group: 750 mg on day 1 and 250 mg on days 2–5, 24 h postdose on day 5): 40800 ng/mL | concentration at 24 h (C24_d5, Minimum, 125 mg group: 375 mg on day 1 and 125 mg on days 2–5, 24 h postdose on day 5): 10500 ng/mL | concentration at 24 h (C24_d5, Minimum, 250 mg group: 750 mg on day 1 and 250 mg on days 2–5, 24 h postdose on day 5): 24300 ng/mL | AUC (Entire AUC, Mean, 125 mg group: 375 mg on day 1 and 125 mg on days 2–5): 2570 µg·h/mL | AUC (Entire AUC, Mean, 250 mg group: 750 mg on day 1 and 250 mg on days 2–5): 5430 µg·h/mL | AUC (Entire AUC, Median, 125 mg group: 375 mg on day 1 and 125 mg on days 2–5): 2530 µg·h/mL | AUC (Entire AUC, Median, 250 mg group: 750 mg on day 1 and 250 mg on days 2–5): 5320 µg·h/mL | Cmax (Mean, 250 mg group: 750 mg on day 1 and 250 mg on days 2–5): 56400 ng/mL | Cmax (Median, 250 mg group: 750 mg on day 1 and 250 mg on days 2–5): 55100 ng/mL

— PMC11649739 (Clinical Pharmacokinetics, 2024)
